Active and inactive are the calls of the source. The calls are words filed in the database; no cut-off is given here.
Key:
[1] = tested on: RAW264.7; test: Antiinflammatory activity in mouse RAW264.7 cells assessed as downregulation of LPS-induced TNF-alpha expression at 60 uM preincubated for 1 hr followed by LPS challenge for 6 to 12 hrs by luciferase reporter gene assay; format: functional, cell-based
Outline: (§1)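 RAW 264.7 transiently cotransfected with promoter-luciferase construct (pGL3-iNOS, pGL3-COX-2 or pTNF-α-luc) plus phRL-TK internal control; 6 h after transfection pretreated 1 h with 60 μM, then LPS 10 ng/mL for 6 or 12 h. Cells washed in cold PBS, lysed, luciferase read. Mean ± SD, three independent experiments.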

[2] = tested on: RAW264.7; test: Antiinflammatory activity in mouse RAW264.7 cells assessed as inhibition of LPS-induced nitric oxide production preincubated for 1 hr followed by LPS challenge for 24 hrs by Griess assay; format: functional, cell-based
Outline: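 RAW 264.7 cells plated at 2 × 10^5 cells/mL and incubated overnight. Compound given at 15, 30 or 60 μM for 1 h, then LPS 10 ng/mL for 24 h. Nitrite in the medium measured by Griess reagent (10 min, room temperature, A540) against a NaNO2 standard. L-NIL 20 μM as positive control; IC50 derived; three independent experiments.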

[3] = tested on: RAW264.7; test: Antiinflammatory activity in mouse RAW264.7 cell lysate assessed as inhibition of LPS-induced iNOS expression preincubated for 1 hr followed by LPS challenge for 24 hrs by Western blot analysis; format: functional, cell-based
Outline: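 RAW 264.7 (DMEM, 10% FBS, 37 °C, 5% CO2) pretreated 1 h at 15, 30 or 60 μM, then LPS 10 ng/mL for 24 h. Lysates run on 10–12% SDS-PAGE, blotted to PVDF, probed with iNOS or COX-2 antibody (1:1000, overnight 4 °C), HRP secondary, ECL; densitometry vs β-actin. Mean ± SD of three independent experiments.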

[4] = tested on: RAW264.7; test: Antiinflammatory activity in mouse RAW264.7 cells assessed as inhibition of LPS-induced iNOS promoter activity at 60 uM preincubated for 1 hr followed by LPS challenge for 6 to 12 hrs by reporter gene assay; format: functional, cell-based; outline: as §1
[5] = tested on: RAW264.7; test: Reduction in LPS-induced NF-kappa B activity in mouse RAW264.7 cells at 15 to 60 uM preincubated for 1 hr followed by LPS challenge for 12 hrs by luciferase reporter gene assay; format: cell-based
[6] = molecular target: T1, Signal transducer and activator of transcription 1 (Mus musculus) (UniProt P42225); test: Inhibition of LPS-induced STAT1 phosphorylation at S727 in mouse RAW264.7 cells at 15 to 60 uM preincubated for 1 hr followed by LPS challenge for 15 mins by Western blot analysis; format: cell-based
T1 sequence (whole entry): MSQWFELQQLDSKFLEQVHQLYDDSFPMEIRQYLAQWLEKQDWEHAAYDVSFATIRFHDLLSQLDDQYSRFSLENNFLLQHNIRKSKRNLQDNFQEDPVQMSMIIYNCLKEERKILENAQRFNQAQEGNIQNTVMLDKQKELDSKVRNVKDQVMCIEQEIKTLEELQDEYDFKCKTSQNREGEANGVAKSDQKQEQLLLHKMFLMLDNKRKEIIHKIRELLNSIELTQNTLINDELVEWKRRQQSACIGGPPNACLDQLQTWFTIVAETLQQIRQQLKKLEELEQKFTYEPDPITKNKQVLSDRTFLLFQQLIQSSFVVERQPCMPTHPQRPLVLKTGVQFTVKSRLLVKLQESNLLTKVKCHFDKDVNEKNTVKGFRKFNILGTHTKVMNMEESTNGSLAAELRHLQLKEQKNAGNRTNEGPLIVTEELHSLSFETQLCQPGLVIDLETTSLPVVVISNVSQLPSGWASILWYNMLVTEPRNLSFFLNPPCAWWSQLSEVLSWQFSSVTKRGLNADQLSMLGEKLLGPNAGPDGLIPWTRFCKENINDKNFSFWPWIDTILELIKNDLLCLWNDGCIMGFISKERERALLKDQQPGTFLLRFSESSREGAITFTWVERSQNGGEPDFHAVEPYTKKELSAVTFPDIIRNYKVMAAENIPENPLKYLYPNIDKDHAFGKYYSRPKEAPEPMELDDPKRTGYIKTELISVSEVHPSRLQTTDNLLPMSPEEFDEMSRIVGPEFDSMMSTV
Outline: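 RAW 264.7 pretreated 1 h at 15, 30 or 60 μM, then LPS 10 ng/mL: 120 min for p-STAT1 Y701, 15 min for p-STAT1 S727, 120 min for p-STAT3 Y705. Western blot with phospho-specific and total STAT1/STAT3 antibodies, β-actin control; three independent experiments.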

[7] = molecular target: Mitogen-activated protein kinase 1 and 3 (ERK2 and ERK1) (Mus musculus) (UniProt P63085+Q63844); test: Inhibition of LPS-induced ERK1/2 phosphorylation in mouse RAW264.7 cells at 15 to 60 uM preincubated for 1 hr followed by LPS challenge for 30 mins by Western blot analysis; format: cell-based
Mitogen-activated protein kinase 1 and 3 (ERK2 and ERK1) (Mus musculus), sequence (P63085 whole entry, looked up): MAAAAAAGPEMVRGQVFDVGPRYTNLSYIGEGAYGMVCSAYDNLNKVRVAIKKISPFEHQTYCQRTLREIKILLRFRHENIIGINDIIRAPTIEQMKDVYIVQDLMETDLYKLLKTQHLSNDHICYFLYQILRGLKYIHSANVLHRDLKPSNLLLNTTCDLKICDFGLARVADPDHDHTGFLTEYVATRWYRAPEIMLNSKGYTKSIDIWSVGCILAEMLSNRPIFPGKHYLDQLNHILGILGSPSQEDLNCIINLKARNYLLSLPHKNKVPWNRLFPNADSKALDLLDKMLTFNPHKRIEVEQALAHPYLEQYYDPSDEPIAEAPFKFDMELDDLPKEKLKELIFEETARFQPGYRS
Mitogen-activated protein kinase 1 and 3 (ERK2 and ERK1) (Mus musculus), sequence (Q63844 whole entry, looked up): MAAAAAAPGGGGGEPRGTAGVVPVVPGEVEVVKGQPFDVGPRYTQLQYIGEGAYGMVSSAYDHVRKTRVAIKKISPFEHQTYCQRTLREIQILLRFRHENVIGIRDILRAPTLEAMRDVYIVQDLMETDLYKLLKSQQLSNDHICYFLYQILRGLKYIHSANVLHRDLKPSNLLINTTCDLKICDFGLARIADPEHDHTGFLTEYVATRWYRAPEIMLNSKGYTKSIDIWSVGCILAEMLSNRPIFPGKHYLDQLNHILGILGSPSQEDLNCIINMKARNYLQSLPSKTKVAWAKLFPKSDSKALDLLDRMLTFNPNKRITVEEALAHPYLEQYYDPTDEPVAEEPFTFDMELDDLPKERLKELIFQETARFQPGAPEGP
Outline: (§2)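 RAW 264.7 pretreated 1 h at 15, 30 or 60 μM, then LPS 10 ng/mL for 30 min. Lysates Western-blotted for p-p38, p38, p-JNK, JNK, p-ERK, ERK with β-actin control; ECL, densitometry. Three independent experiments.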

[8] = tested on: RAW264.7; test: Inhibition of LPS-induced JNK phosphorylation in mouse RAW264.7 cells at 15 to 60 uM preincubated for 1 hr followed by LPS challenge for 30 mins by Western blot analysis; format: cell-based; outline: as §2
[9] = tested on: Mus musculus; test: Inhibition of LPS-induced iNOS mRNA expression in C57BL/6 mouse liver at 10 mg/kg, ip pretreated for 1 hr followed by LPS challenge for 6 hrs by qRT-PCR method; format: functional, organism-based
Outline: (§3)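 Male C57BL/6 mice given 10 mg/kg i.p. or vehicle 1 h before LPS (Salmonella enterica, 25 mg/kg i.p.); liver collected 6 h after LPS, frozen at −80 °C. Liver mRNA by SYBR qRT-PCR normalized to β-actin; protein by Western blot for p-STAT1 (Y701, S727). Eight mice per group; mean ± SD.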

[10] = tested on: Mus musculus; test: Inhibition of LPS-induced COX-2 mRNA expression in C57BL/6 mouse liver at 10 mg/kg, ip pretreated for 1 hr followed by LPS challenge for 6 hrs by qRT-PCR method; format: functional, organism-based; outline: as §3
[11] = tested on: Mus musculus; test: In vivo inhibition of LPS-induced STAT1 phosphorylation at Y701 in C57BL/6 mouse liver at 10 mg/kg, ip pretreated for 1 hr followed by LPS challenge for 6 hrs by Western blot analysis; format: functional, organism-based; outline: as §3
[12] = tested on: Rattus norvegicus; test: Antiinflammatory activity in Sprague-Dawley rat assessed as reduction in carrageenan induced paw edema at 5 mg/kg, ip administered 1 hr before carrageenan challenge measured at 3 hrs post challenge relative to control; format: functional
Outline: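 SD rats given compound i.p. (5, 10 or 15 mg/kg) 1 h before subplantar injection of 1% carrageenan in saline (0.1 mL) into the right hind paw. Paw volume measured by plethysmometer at 1, 3 and 5 h. Edema compared with the carrageenan-only group; seven rats per group.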

`Cc1cc(=O)c2c(O)c([C@@H]3O[C@H](CO)[C@@H](O)[C@H](O)[C@H]3O)c(O)cc2o1` [BIFLORIN] was tested, and the Activity [1] was “Active”, the IC50 [2] was 51.7 µM and the inhibition [3] was “Dose-dependent effect”. The inhibition [4] was “Active”, the inhibition [5] was “inactive” and the inhibition [6] was “Active”. The inhibition [7] was “inactive”, the inhibition [8] was “inactive” and the inhibition [9] was “Active”. The inhibition [10] was “Active”, the inhibition [11] was “Active” and the inhibition in vivo at 5 mg/kg [12] was 26%.

From ChEMBL document CHEMBL4477178, “Biflorin, Isolated from the Flower Buds of Syzygium aromaticum L., Suppresses LPS-Induced Inflammatory Mediators via STAT1 Inactivation in Macrophages and Protects Mice from Endotoxin Shock” (J Nat Prod, 2016)
